Results reported in ChEMBL document CHEMBL4002592, “Piperlongumine derived cyclic sulfonamides (sultams): Synthesis and in vitro exploration for therapeutic potential against HeLa cancer cell lines” (2017).
Counter-ions that a name gives are not always drawn.

Legend:
Type in all cases: functional
HeLa [1] = assay: Cytotoxicity against human HeLa cells assessed as cell growth at 10^-7 M after 48 hrs by SRB assay relative to control; conditions: read-out: Activity
Outline: (§1)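 HeLa (NCI source) kept in RPMI 1640 with 10% FBS and 2 mM L-glutamine, 37°C, 5% CO2. Cells seeded at 5,000/well, incubated overnight, then exposed 48 h to drug at final 10^-4 to 10^-7 M from 10^-2 M DMSO stock. Fixed with 10% TCA, stained with 0.4% SRB for 20 min, dye dissolved in 10 mM Tris, OD 540 nm. % growth = 100×(T–T₀)/(C–T₀). Mean of three experiments.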

HeLa [2] = assay: Cytotoxicity against human HeLa cells assessed as growth inhibition after 48 hrs by SRB assay
Outline: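 HeLa in RPMI 1640/10% FBS/2 mM glutamine, seeded at 5,000 cells/well overnight, then treated 48 h at final 10^-4 to 10^-7 M (DMSO stock 10^-2 M). Read by SRB: TCA fixation, 0.4% SRB stain, Tris solubilisation, OD 540 nm. Growth corrected for time-zero OD. Mean % growth plotted against molar concentration; GI50 taken as the concentration giving 50% growth inhibition.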

HeLa [3] = assay: Cytotoxicity against human HeLa cells assessed as cell growth at 10^-4 M after 48 hrs by SRB assay relative to control; conditions: read-out: Activity; outline: as §1
HeLa [4] = assay: Cytotoxicity against human HeLa cells assessed as cell growth at 10^-5 M after 48 hrs by SRB assay relative to control; conditions: read-out: Activity; outline: as §1
HeLa [5] = assay: Cytotoxicity against human HeLa cells assessed as cell growth at 10^-6 M after 48 hrs by SRB assay relative to control; conditions: read-out: Activity; outline: as §1

SMILES | growth at 0.1 µM (HeLa [1]) | GI50 (HeLa [2]) | growth inhibition (GI) (HeLa [2]) | growth at 100 µM (HeLa [3]) | growth at 10 µM (HeLa [4]) | growth at 1 µM (HeLa [5])
COc1ccccc1/C=C/C(=O)N1CCC=CS1(=O)=O | 76.7% | 0.1 µM | Dose-dependent effect | -80.1% | 14.6% | 35%
COc1cccc2c1C(=O)c1c(O)c3c(c(O)c1C2=O)C[C@@](O)(C(=O)CO)C[C@@H]3O[C@H]1C[C@H](N)[C@H](O)[C@H](C)O1 [DOXORUBICIN HYDROCHLORIDE] | -76.8% | < 0.1 µM | – | -84.6% | -84.1% | -82.9%
O=C(/C=C/c1c(Cl)nc2ccccn12)N1CCC=CS1(=O)=O | 87% | 8.2 µM | Dose-dependent effect | -78.5% | 20.6% | 59%
COc1ccc(/C=C/C(=O)N2CCC=CS2(=O)=O)cc1 | 84.7% | 24.4 µM | Dose-dependent effect | -55.3% | 68.1% | 83.8%
O=C(/C=C/c1ccccc1F)N1CCC=CS1(=O)=O | 78.5% | 13.7 µM | Dose-dependent effect | -75.3% | 52.4% | 62.3%
O=C(/C=C/c1ccoc1)N1CCC=CS1(=O)=O | 92% | 20.3 µM | Dose-dependent effect | -78.1% | 57.7% | 80.2%
O=C(/C=C/c1cccc(-c2ccccc2)c1)N1CCC=CS1(=O)=O | 97.6% | 19.8 µM | Dose-dependent effect | -63% | 32.9% | 86.5%
O=C(/C=C/c1ccc(Cl)cc1)N1CCC=CS1(=O)=O | 90.7% | 26.4 µM | Dose-dependent effect | -30.5% | 53.5% | 80.2%
COc1cc(/C=C/C(=O)N2CCC=CS2(=O)=O)cc(OC)c1OC | 79.8% | 14.3 µM | Dose-dependent effect | -80.6% | 46.8% | 71.4%
COc1cccc(/C=C/C(=O)N2CCC=CS2(=O)=O)c1 | 90.8% | 23.7 µM | Dose-dependent effect | -79.7% | 68.7% | 92.2%
Cc1ccc(C(=O)N2CCC=CS2(=O)=O)cc1[N+](=O)[O-] | 97.1% | 39.2 µM | Dose-dependent effect | -11.2% | 67.6% | 93.7%
COc1cc(/C=C/C(=O)N2CCC=CS2(=O)=O)cc(OC)c1 | 82.5% | < 0.1 µM | Dose-dependent effect | -78.4% | -60.1% | 32.5%
O=C(/C=C/c1cccc(F)c1)N1CCC=CS1(=O)=O | 96.8% | < 0.1 µM | Dose-dependent effect | -69% | -39.2% | 42.4%
O=C(/C=C/c1c[nH]c2ccc(F)cc12)N1CCC=CS1(=O)=O | 90.4% | 18.8 µM | Dose-dependent effect | -48% | 25.3% | 87.6%
Cc1cccc(/C=C/C(=O)N2CCC=CS2(=O)=O)c1 | 99.9% | 20.7 µM | Dose-dependent effect | -67.1% | 35% | 89.5%
O=C(/C=C/c1cccs1)N1CCC=CS1(=O)=O | 92.1% | 18.8 µM | Dose-dependent effect | -75.3% | 53.4% | 74.2%
O=C(/C=C/c1cccc(C(F)(F)F)c1)N1CCC=CS1(=O)=O | 95.5% | 19.6 µM | Dose-dependent effect | -64.8% | 34.9% | 86.3%
O=C(c1cccc(Cl)c1)N1CCC=CS1(=O)=O | 100% | 45.4 µM | Dose-dependent effect | 10.8% | 55.4% | 86.7%
O=C(/C=C/c1ccc([N+](=O)[O-])cc1)N1CCC=CS1(=O)=O | 100% | 24.4 µM | Dose-dependent effect | -71.6% | 59% | 90.4%
Cc1ccc(/C=C/C(=O)N2CCC=CS2(=O)=O)cc1 | 86.8% | 18.6 µM | Dose-dependent effect | -33.5% | 26.3% | 81.4%
